Laboratory results from article PMC3294036 (Nature structural & molecular biology, 2012).

Experiments:
calcineurin (CN) [1] = biological target: calcineurin (CN) (UniProt Q08209); assay: Calcineurin-AKAP79 competitive binding assay; parameters: species or system human; details: for Ki: read-out: estimated Ki, competition with fluorescent PVIVIT peptide for binding to CN, GST-AKAP79(333–348) fusion proteins (14mer), representative of three experiments
[2] = test system: NFAT3 (NFATc4) nuclear translocation in hippocampal neurons; assay: NFAT translocation assay after KCl depolarization; format: cell-based, rat; details: full-length AKAP79 expressed after AKAP150 RNAi; 3-min 90 mM KCl
calcineurin (CN) [3] = biological target: calcineurin (CN) (UniProt Q08209); format: binding, human; details: 36 °C
Procedure, shortened: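 ATTO 425-labeled AKAP79(333–408) donor (100 nM) was complexed with tetramethylrhodamine-labeled CN acceptor. The preformed complex was mixed in a stopped-flow instrument with 100 µM (final) unlabeled PVIVIT to block rebinding, at room temperature or 36 °C. Dissociation was followed as the fall in FRET signal, fitted as a single exponential; half-time was taken from the rate (n = 4).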

CN = details: cited from earlier work; for Kd: read-out: Kd for CN, natural recognition sites
[4] = test system: CN-YFP / AKAP79-YFP mobility in rat hippocampal neuron dendritic spines; assay: FRAP microscopy in single dendritic spines; format: cell-based; details: wildtype AKAP79-YFP in dendritic spines, single exponential fit

calcineurin (CN), sequence (Q08209 1-381): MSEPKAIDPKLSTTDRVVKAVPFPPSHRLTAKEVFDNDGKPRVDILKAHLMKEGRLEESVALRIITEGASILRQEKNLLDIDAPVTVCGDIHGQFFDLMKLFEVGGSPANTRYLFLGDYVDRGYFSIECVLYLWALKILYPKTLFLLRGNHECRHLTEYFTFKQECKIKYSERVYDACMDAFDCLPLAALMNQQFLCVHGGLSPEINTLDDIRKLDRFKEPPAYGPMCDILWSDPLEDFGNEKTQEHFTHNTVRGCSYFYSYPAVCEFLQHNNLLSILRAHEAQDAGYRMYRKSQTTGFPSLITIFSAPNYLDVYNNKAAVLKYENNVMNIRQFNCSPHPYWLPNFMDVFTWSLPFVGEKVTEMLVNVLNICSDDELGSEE
calcineurin (CN), sequence (P63098 16-170 partner): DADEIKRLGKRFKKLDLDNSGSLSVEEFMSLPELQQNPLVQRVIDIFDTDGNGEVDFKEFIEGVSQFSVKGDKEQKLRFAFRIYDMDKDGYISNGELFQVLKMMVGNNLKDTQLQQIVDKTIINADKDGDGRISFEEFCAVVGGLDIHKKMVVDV

Row | Substance | rescue of NFAT nuclear translocation [2] | Kd (CN) [µM] | other results
1 | AIAIIIT | – | – | Ki (calcineurin (CN) [1]): 3.7 µM
2 | PAAIIIT | – | – | Ki (calcineurin (CN) [1]): 47 µM
3 | PIAIIIA | somewhat less efficiently | – | –
4 | PPAIIIA | as efficiently as wildtype AKAP79 | – | –
5 | PPAIIIT | completely unable to rescue signaling | – | fold stronger binding to CN than wildtype AKAP79 (calcineurin (CN) [1]; GST fusion proteins displacing labeled PVIVIT): ~ 4 fold; half-time of dissociation (calcineurin (CN) [3]; corresponding to mean dissociation rate): ~ 163 ms; mean dissociation rate (calcineurin (CN) [3]; preformed complex mixed with excess unlabelled PVIVIT, mean of n = 4): 4.24 s⁻¹
6 | PQIIIS | – | 5 | –
7 | PRIEIA | – | – | shift in Kd caused by PRIEIT>PRIEIA substitution in NFAT1 (CN): 10 fold
8 | PRIEIT | – | ~25 | –
9 | PSIQIT | – | ~25 | –
10 | PSIRIT | – | ~25 | –
11 | PVIAVN | – | 250 | –
12 | wildtype AKAP79: full-length RNAi-resistant human AKAP79 (YFP- or CFP-tagged) expressed in rat hippocampal neurons | rescued NFAT nuclear translocation | – | mobile fraction of AKAP79-YFP (maximal percent recovery) [4]: 61.8 ± 0.6%
